# Data as given in ChEMBL document CHEMBL3425469, “Discovery of imidazo[2,1-b]thiazole HCV NS4B inhibitors exhibiting synergistic effect with other direct-acting antiviral agents” (J Med Chem, 2015).
# How the values were obtained:
# Hepatitis C virus [1] = assay: Antiviral activity against Hepatitis C virus genotype 1b Con 1 infected in human HuH7 cells at 2.5 nM after 72 hrs by luciferase assay in presence of 7.5 uM clemizole; assay type: functional, Hepacivirus hominis, Huh-7
# In short: (§1)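 Stable Con1 GT1b bicistronic luciferase replicon in Huh-7 cells, 8000 cells/well. Test compound and a marketed DAA or clemizole added alone or together at varied concentrations, 0.5% DMSO final. 72 h at 37°C, then luciferase read with Bright-Glo. Inhibition expressed as % of untreated control, with cytotoxicity run in parallel. CI and DRI derived by the Chou–Talalay median-effect method.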
# Hepatitis C virus [2] = assay: Antiviral activity against Hepatitis C virus genotype 1b Con 1 infected in human HuH7 cells at 2.5 nM after 72 hrs by luciferase assay in presence of 10 uM clemizole; assay type: functional, Hepacivirus hominis, Huh-7; in short: as §1
# Hepatitis C virus [3] = assay: Antiviral activity against Hepatitis C virus genotype 1b Con 1 infected in human HuH7 cells at 20 nM after 72 hrs by luciferase assay in presence of 0.16 nM daclatasvir; assay type: functional, Hepacivirus hominis, Huh-7; in short: as §1
# Hepatitis C virus [4] = assay: Antiviral activity against Hepatitis C virus genotype 1b Con 1 infected in human HuH7 cells at 40 nM after 72 hrs by luciferase assay in presence of 240 nM sofobuvir; assay type: functional, Hepacivirus hominis, Huh-7
# In short: (§2)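 Huh-7 cells stably carrying a GT1b Con1 bicistronic luciferase replicon, seeded at 8000 cells/well. The test compound and the partner DAA are dosed orthogonally at various concentrations, final 0.5% DMSO, then incubated 72 h at 37°C. Bright-Glo luciferase read-out gives replicon inhibition as % of untreated control. Cytotoxicity is checked in parallel by CellTiter-Fluor. CI and DRI are derived by the Chou–Talalay median-effect method.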
# Hepatitis C virus [5] = assay: Antiviral activity against Hepatitis C virus genotype 1b Con 1 infected in human HuH7 cells at 2.5 nM after 72 hrs by luciferase assay in presence of 24 nM simeprevir; assay type: functional, Hepacivirus hominis, Huh-7; in short: as §1
# Hepatitis C virus [6] = assay: Antiviral activity against Hepatitis C virus genotype 1b Con 1 infected in human HuH7 cells at 160 nM after 72 hrs by luciferase assay in presence of 7.5 uM clemizole; assay type: functional, Hepacivirus hominis, Huh-7; in short: as §1
# Hepatitis C virus [7] = assay: Antiviral activity against Hepatitis C virus genotype 1b Con 1 infected in human HuH7 cells at 40 nM after 72 hrs by luciferase assay in presence of 5 uM clemizole; assay type: functional, Hepacivirus hominis, Huh-7; in short: as §2
# Hepatitis C virus [8] = assay: Antiviral activity against Hepatitis C virus genotype 1b Con 1 infected in human HuH7 cells at 160 nM after 72 hrs by luciferase assay in presence of 2160 nM sofobuvir; assay type: functional, Hepacivirus hominis, Huh-7; in short: as §1
# Hepatitis C virus [9] = assay: Antiviral activity against Hepatitis C virus genotype 1b Con 1 infected in human HuH7 cells at 80 nM after 72 hrs by luciferase assay in presence of 20 uM clemizole; assay type: functional, Hepacivirus hominis, Huh-7; in short: as §2
# Hepatitis C virus [10] = assay: Antiviral activity against Hepatitis C virus genotype 1b Con 1 infected in human HuH7 cells at 20 nM after 72 hrs by luciferase assay in presence of 15 uM clemizole; assay type: functional, Hepacivirus hominis, Huh-7; in short: as §2
# Hepatitis C virus [11] = assay: Antiviral activity against Hepatitis C virus genotype 1b Con 1 infected in human HuH7 cells at 20 nM after 72 hrs by luciferase assay in presence of 17.5 uM clemizole; assay type: functional, Hepacivirus hominis, Huh-7; in short: as §2
# Hepatitis C virus [12] = assay: Antiviral activity against Hepatitis C virus genotype 1b Con 1 infected in human HuH7 cells at 80 nM after 72 hrs by luciferase assay in presence of 15 uM clemizole; assay type: functional, Hepacivirus hominis, Huh-7; in short: as §2
# Hepatitis C virus [13] = assay: Antiviral activity against Hepatitis C virus genotype 1b Con 1 infected in human HuH7 cells at 80 nM after 72 hrs by luciferase assay in presence of 60 nM sofobuvir; assay type: functional, Hepacivirus hominis, Huh-7; in short: as §2
# Hepatitis C virus [14] = assay: Antiviral activity against Hepatitis C virus genotype 1b Con 1 infected in human HuH7 cells at 20 nM after 72 hrs by luciferase assay in presence of 3 nM simeprevir; assay type: functional, Hepacivirus hominis, Huh-7; in short: as §2
# Hepatitis C virus [15] = assay: Antiviral activity against Hepatitis C virus genotype 1b Con 1 infected in human HuH7 cells at 5 nM after 72 hrs by luciferase assay in presence of 0.16 nM daclatasvir; assay type: functional, Hepacivirus hominis, Huh-7; in short: as §2
# Hepatitis C virus [16] = assay: Antiviral activity against Hepatitis C virus genotype 1b harboring Y448H NS5B (palm) mutation transfected in human HuH7 cells after 72 hrs by luciferase assay; assay type: functional, cell-based, Hepacivirus hominis; conditions: Huh-7, 72 h
# In short: (§3)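 Huh-7 cells were transiently electroporated with genotype 1b replicon RNA carrying the specified mutation and plated at 10000 cells/well. Compounds were added at 0.5% DMSO final for 72 h at 37°C. Read-out was Bright-Glo luciferase. EC50 is the mean of two independent runs within 2-fold of each other. A reference drug EC50 was measured alongside each mutant replicon to validate it.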
# Hepatitis C virus [17] = assay: Antiviral activity against Hepatitis C virus genotype 1b Con 1 infected in human HuH7 cells at 10 nM after 72 hrs by luciferase assay in presence of 15 uM clemizole; assay type: functional, Hepacivirus hominis, Huh-7; in short: as §1
# Hepatitis C virus [18] = assay: Antiviral activity against Hepatitis C virus genotype 1b Con 1 infected in human HuH7 cells at 10 nM after 72 hrs by luciferase assay in presence of 5 uM clemizole; assay type: functional, Hepacivirus hominis, Huh-7; in short: as §1
# Hepatitis C virus [19] = assay: Antiviral activity against Hepatitis C virus genotype 1b Con 1 infected in human HuH7 cells at 160 nM after 72 hrs by luciferase assay in presence of 10 uM clemizole; assay type: functional, Hepacivirus hominis, Huh-7; in short: as §1
# Hepatitis C virus [20] = assay: Antiviral activity against Hepatitis C virus genotype 1b Con 1 infected in human HuH7 cells at 80 nM after 72 hrs by luciferase assay in presence of 30 nM sofobuvir; assay type: functional, Hepacivirus hominis, Huh-7; in short: as §2
# Hepatitis C virus [21] = assay: Antiviral activity against Hepatitis C virus genotype 1b Con 1 infected in human HuH7 cells at 10 nM after 72 hrs by luciferase assay in presence of 0.02 nM daclatasvir; assay type: functional, Hepacivirus hominis, Huh-7; in short: as §1
# Hepatitis C virus [22] = assay: Antiviral activity against Hepatitis C virus genotype 1b Con 1 infected in human HuH7 cells at 5 nM after 72 hrs by luciferase assay in presence of 7.5 uM clemizole; assay type: functional, Hepacivirus hominis, Huh-7; in short: as §2
# Hepatitis C virus [23] = assay: Antiviral activity against Hepatitis C virus genotype 1b Con 1 infected in human HuH7 cells at 40 nM after 72 hrs by luciferase assay in presence of 60 nM sofobuvir; assay type: functional, Hepacivirus hominis, Huh-7; in short: as §2
# Hepatitis C virus [24] = assay: Antiviral activity against Hepatitis C virus genotype 1b Con 1 infected in human HuH7 cells at 20 nM after 72 hrs by luciferase assay in presence of 10 uM clemizole; assay type: functional, Hepacivirus hominis, Huh-7; in short: as §1
# Hepatitis C virus [25] = assay: Antiviral activity against Hepatitis C virus genotype 1b Con 1 infected in human HuH7 cells at 10 nM after 72 hrs by luciferase assay in presence of 10 uM clemizole; assay type: functional, Hepacivirus hominis, Huh-7; in short: as §1
# Hepatitis C virus [26] = assay: Antiviral activity against Hepatitis C virus genotype 1b Con 1 infected in human HuH7 cells at 80 nM after 72 hrs by luciferase assay in presence of 17.5 uM clemizole; assay type: functional, Hepacivirus hominis, Huh-7; in short: as §2
# Hepatitis C virus [27] = assay: Antiviral activity against Hepatitis C virus genotype 1b Con 1 infected in human HuH7 cells at 5 nM after 72 hrs by luciferase assay in presence of 17.5 uM clemizole; assay type: functional, Hepacivirus hominis, Huh-7; in short: as §2
# Hepatitis C virus [28] = assay: Antiviral activity against Hepatitis C virus genotype 1b harboring V105M mutation transfected in human HuH7 cells after 72 hrs by luciferase assay; assay type: functional, cell-based, Hepacivirus hominis; conditions: Huh-7, 72 h; in short: as §3
# Hepatitis C virus [29] = assay: Antiviral activity against Hepatitis C virus genotype 1b Con 1 infected in human HuH7 cells at 5 nM after 72 hrs by luciferase assay in presence of 120 nM sofobuvir; assay type: functional, Hepacivirus hominis, Huh-7; in short: as §2
# Hepatitis C virus [30] = assay: Antiviral activity against Hepatitis C virus genotype 1b Con 1 infected in human HuH7 cells at 160 nM after 72 hrs by luciferase assay in presence of 24 nM simeprevir; assay type: functional, Hepacivirus hominis, Huh-7; in short: as §1
smiles,measurement,setting,value
O=C(c1nc2scc(C3CC3)n2c1Cl)N1CCN(C2CCCC2)C(=O)C1,CI,Hepatitis C virus [1],0.72
same,CI,Hepatitis C virus [2],0.87
same,CI,Hepatitis C virus [3],0.69
same,CI,Hepatitis C virus [4],0.41
same,CI,Hepatitis C virus [5],1.31
same,CI,Hepatitis C virus [6],1.17
same,CI,Hepatitis C virus [7],1.03
same,CI,Hepatitis C virus [8],0.3
same,CI,Hepatitis C virus [9],1.41
same,CI,Hepatitis C virus [10],0.79
same,CI,Hepatitis C virus [11],1.18
same,CI,Hepatitis C virus [12],1
same,CI,Hepatitis C virus [13],0.64
same,CI,Hepatitis C virus [14],0.94
same,CI,Hepatitis C virus [15],0.88
same,EC50,Hepatitis C virus [16],0.008 µM
same,CI,Hepatitis C virus [17],1.05
same,CI,Hepatitis C virus [18],0.82
same,CI,Hepatitis C virus [19],1.09
same,CI,Hepatitis C virus [20],0.91
same,CI,Hepatitis C virus [21],1.14
same,CI,Hepatitis C virus [22],0.6
same,CI,Hepatitis C virus [23],0.67
same,CI,Hepatitis C virus [24],0.61
same,CI,Hepatitis C virus [25],0.68
same,CI,Hepatitis C virus [26],1.11
same,CI,Hepatitis C virus [27],1.26
same,EC50,Hepatitis C virus [28],27.2 µM
same,CI,Hepatitis C virus [29],0.82
same,CI,Hepatitis C virus [30],0.87
